# Screening results deposited in PubChem BioAssay by Broad Institute.
# HIV Env fusion = inhibitors of HIV Env-mediated cell fusion; HeLa-JRFL Env/CEM21 cell fusion, luciferase; inhibition, % at 12.3 µM; actives 1.1% (n = 360,000);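 active = mean replicate inhibition score of at least 50 and every replicate individually at or above 50; inconclusive = only one of the two criteria met; inactive = mean below 50 and not all replicates reaching 50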
# Vif inh = blocks HIV Vif function; actives 0.35% (n = 340,000); HEK293T cells, Vif self-association by quenched fluorescence, imaging, 24 h; inhibition, % at 7.49 µM; in the data active = inhibition above about 50%, passing the limit was not always enough; inconclusive = no clear call, values can overlap the other calls; inactive = below about 31%
# S100A4 inh HTS = S100A4-myosin IIA interaction inhibition; AID 652163; inhibition, % at 10.7 µM; actives 0.14% (n = 360,000); P26447; S100A4/TAMRA-MyoIIA peptide fluorescence polarization;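 active = mean inhibition of at least 70% across replicates, with every replicate also reaching that level; inconclusive = mean inhibition reaches 70% but some replicates fall short; inactive = mean inhibition below 70%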
# Target sequence (P26447 whole entry, looked up): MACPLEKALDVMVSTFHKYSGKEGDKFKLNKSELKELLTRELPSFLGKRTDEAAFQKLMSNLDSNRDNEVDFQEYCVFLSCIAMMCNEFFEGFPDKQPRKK
#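 Compound dosing: one dose per compound; test system: human S100A4 monomer with TAMRA-labelled myosin IIA peptide; probe or stimulus: TAMRA-labelled myosin IIA heavy-chain peptide probe, 5 nM; medium: HEPES buffer with Ca2+, pH 7.2; schedule: 5 min incubation before reading; benchmarks: neutral control DMSO, positive control TFP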
# FN deposition inh = fibronectin deposition inhibition. inhibition, % at 12.6 µM. AH1F fibroblasts, Alexa488-fibronectin deposition fluorescence, overnight. AID 743247. actives 0.086% (n = 350,000);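 active = mean inhibition across replicates of 30% or more, regardless of how many single replicates reach that level; inconclusive = mean under 30% yet at least half of replicates reach 30%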
#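 Material – AH1F fibroblast monolayer, labelled fibronectin deposition · Reagent – labelled fibronectin 24 nM · Timing – 1 h adhesion, overnight exposure · Measured by – fluorescence at 485 nm excitation, 525 nm emission · Read-out – inhibition of fibronectin deposition signal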
# miR122 inh = blocks miR-122 activity in Huh7 sensor cells. actives 0.3% (n = 340,000). AID 602342. Huh7 miR-122 Renilla luciferase sensor, 48 h; neutral wells = 0, positive control = 100. activation (reporter increase), % at 12.5 µM;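 active = mean replicate activation score at least 90 and every replicate individually at or above 90; inconclusive = only one of the two criteria met; inactive = neither criterion met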;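 also: higher luciferase means less miR-122 activity so hits act as miR-122 inhibitors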
# Ecoli rRNA inh = selective bacterial rRNA inhibition in E. coli. E. coli WT GFP vs humanized-ribosome RFP mutants, fluorescence, 24 h; active compounds read low; DMSO median 0, no signal -100. GFP signal change (wild-type ribosome), % (concentration not given with the values). actives 1.6% (n = 350,000). AID 720706;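 active = significant combined selectivity score with lowered wild-type GFP, culture density cut under 30%, mutant RFP and density less affected; inactive = any of these conditions unmet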
# A number is an active result; 0 = inactive; ? = inconclusive; - = not tested or not shown; + = active, no number; [ ] = remark or other dose. In the library only some 2.6% were active in any assay of this set; here they are far more common.
SMILES,HIV Env fusion,Vif inh,S100A4 inh HTS,FN deposition inh,miR122 inh,Ecoli rRNA inh
CCCN1C[C@H](C)[C@H](OC)CN(C)C(=O)c2cc(NC(=O)c3cccc(F)c3)ccc2OC[C@H]1C,-,-,0,0,0,0
Cc1nc(Nc2nc(CSc3ccc(Cl)cc3)cc(=O)[nH]2)nc2ccccc12,0,0,-,0,-,-
Cc1ccccc1NC(=O)c1ccco1,0,0,0,0,0,0
COc1ccc(Cl)cc1S(=O)(=O)N1CCCc2ccccc21,0,0,0,0,0,0
O=C(c1cc(=O)c2ccccc2o1)N1CCN(c2cccc(Cl)c2)CC1,0,0,0,0,-,-30
O=C(C[C@@H]1CC[C@H]2[C@@H](COC[C@H](O)CN2C(=O)Nc2ccc(Cl)c(Cl)c2)O1)NCc1ccncc1,0,-,0,0,0,0
O=C(NCCc1ccncc1)[C@@H]1[C@@H](CO)[C@@H]2Cn3c(ccc(-c4ccccc4)c3=O)[C@H]1N2,-,-,0,-,0,0
O=C(NCC[C@@H]1CC[C@@H](NS(=O)(=O)c2cccc(F)c2)[C@@H](CO)O1)C1CCC1,0,-,0,-,-,0
CSc1ncccc1C(=O)OCC(=O)NC(C)(C)C,0,52,0,-,0,0
ClC1(Cl)CC1CSc1nc2ccccc2[nH]1 (stereo unspecified),0,0,0,0,-,-28
COc1ccccc1C(=O)N/C(=C/c1ccc(Br)cc1)C(=O)N1CCCC1,0,0,0,31.5,-,0
C[C@H](CO)N1C[C@H](C)[C@H](CN(C)C(=O)c2cnccn2)Oc2ncc(/C=C/c3ccccc3)cc2C1=O,0,-,0,0,0,0
CC(=O)Nc1nc2ccccc2n1Cc1ccccc1Cl,0,0,0,0,0,-23.2
O=C(O)C(=Cc1ccncc1)c1cccc2ccccc12,0,0,0,0,0,0
Cc1noc(C)c1S(=O)(=O)Nc1ccc2c(c1)C(=O)N([C@H](C)CO)C[C@@H](C)[C@@H](CN(C)S(C)(=O)=O)O2,0,-,0,-,0,0
CCN1C(=O)/C(=C/c2ccc(N3CCCC3)cc2)NC1=S,-,61.3,-,0,0,-
Cc1ccc(S(=O)(=O)NCc2ccccc2)cc1C(=O)NCC1CCCO1 (stereo unspecified),-,0,+,0,-,0
C=CCC[C@H](Cc1ccc(F)cc1)C(=O)OC[C@H](Cc1c[nH]c2ccccc12)NC(=O)[C@@H](CC=C)CC(=O)N[C@@H](CO)Cc1ccccc1,0,0,0,32,0,0
CCCC(=O)N1C[C@@H]2[C@H](c3ccccc31)[C@H](CO)N2C(=O)Nc1ccccc1,-,-,0,-,0,0
Cc1csc(SCC(=O)c2c(N)n(CC(C)C)c(=O)n(C)c2=O)n1,89.5,0,-,0,0,-
Nc1ccc(-c2nc3ccc(N)cc3s2)cc1,0,0,0,0,0,0
Nc1nn(-c2ccccc2)c(N)c1N=Nc1ccccc1,0,0,-,0,0,-
CCN1C(=O)[C@H]2[C@H]3CN=C(SCc4ccc(C#N)cc4)N3[C@@](CC)(C(=O)OC)[C@H]2C1=O,0,0,0,0,0,0
CC(=O)c1c(C)[nH]c(C(=O)CSc2nnc(C3CCCCC3)n2N)c1C,64,0,-,0,-,-
CO[C@H]1CC[C@H]2CCOc3c(C#N)cccc3C(=O)N(C)C[C@H](c3ccccc3)CC(=O)N(C)C[C@H]1O2,0,-,120.8,0,-,0
SMILES,HIV Env fusion,Vif inh,S100A4 inh HTS,FN deposition inh,miR122 inh,Ecoli rRNA inh
O=C(O)c1cccc(S(=O)(=O)NCCC(c2ccccc2)c2ccccc2)c1,0,0,0,0,-,-27
O=C(CN1c2ccccc2S(=O)(=O)c2ccccc21)NCc1ccccc1,0,0,0,0,0,0
CCOC(=O)c1c(CN2CCOCC2)n(-c2ccccc2)c2cc(Br)c(O)c(CN(C)C)c12,-,0,-,-,-,-
Cc1ccc(S(=O)(=O)N(CC(=O)N2CCC(C)CC2)c2cccc(C)c2)cc1,0,0,-,-,144,-
CN(C)CC(=O)N[C@H]1CC[C@@H](CC(=O)NCc2ccc(Cl)cc2)O[C@@H]1CO,0,-,82,-,-,0
CC(=O)N(C)C[C@H]1Oc2c(NC(=O)NC(C)C)cccc2C(=O)N(C)C[C@@H]1C,-,-,-,0,-,0
Cc1ccc(Nc2nc(=O)c3cccnc3s2)c(Br)c1,0,0,0,0,0,-21.7
C[C@H]1CNC(=O)c2c(C(=O)N3CCN(c4ccccc4)CC3)ncn21,79.0,-,0,0,-,0
Cc1nn(C(C)(C)C)c(C)c1/C=N/OC(=O)Nc1ccc(Cl)cc1,0,0,0,0,0,-27
Cn1c(SCc2ccccc2)nc(C(F)(F)F)cc1=O,0,0,0,0,-,-22.9
COc1ccc(/C=C/C(=O)Nc2cc(S(=O)(=O)N3CCOCC3)ccc2N2CCCC2)cc1OC,0,0,0,-,-,-22
COc1cc(/C=C/C(=O)Nc2ccc(N3CCCCC3)c(S(=O)(=O)Nc3ccccc3Cl)c2)cc(OC)c1OC,0,0,-,0,288.7,-
Cc1nc2ccccn2c1C(=O)NNS(=O)(=O)c1ccc(C(C)(C)C)cc1,72,0,-,0,-,-
C[C@H](CO)N1C[C@H](C)[C@@H](CN(C)Cc2ccc(C(F)(F)F)cc2)OCCCC[C@H](C)Oc2ccc(NC(=O)c3ccccc3)cc2C1=O,0,-,0,-,0,0
Cc1cccc(NC(=O)c2ccccn2)c1C,0,-,-,0,0,-
C[C@H]1CN([C@@H](C)CO)C(=O)c2cc(NS(C)(=O)=O)ccc2O[C@@H]1CN(C)C(=O)Nc1ccc(F)cc1,-,-,0,-,0,0
C[C@@H]1CN([C@H](C)CO)C(=O)c2cccc(NC(=O)C3CCCCC3)c2O[C@H]1CN(C)C(=O)Nc1cccc2ccccc12,-,-,0,-,0,0
CCOc1ccc(NC(=O)Nc2cccc(C(=O)O)c2)cc1,63,0,0,0,0,0
COc1ccc(S(=O)(=O)Nc2ccc3c(c2)C(=O)N([C@H](C)CO)C[C@@H](C)[C@H](CN(C)C(=O)Nc2ccc(F)cc2)O3)cc1,0,-,0,-,0,0
C[C@H]1CN([C@@H](C)CO)C(=O)c2cccc(NC(=O)C3CCOCC3)c2O[C@H]1CN(C)C(=O)Nc1ccc(C(F)(F)F)cc1,0,-,0,0,0,0
C[C@@H]1CN(C)C(=O)Cc2cc(N)ccc2O[C@@H]1CN(C)C,-,-,-,0,-,0
